According to ChEMBL document CHEMBL5647695, “Cyclin-dependent kinase 9 (CDK9) is a novel prognostic marker and therapeutic target in osteosarcoma” (EBioMedicine, 2019):
Calls of active or inactive are those of the source. The rule behind the calls is not given here.

Assays:
[1] = tested on: U2OS; assay: Effect on RNAPII total protein expression in human U2OS cells at 2.5 to 20 uM incubated for 48 hrs by Western blot analysis; type: functional, cell-based; conditions: dose 2.5-20 µM
Outline: (§1)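 Cells seeded in 6-well plates (6 × 10^5 cells/well) and treated with 2.5, 5, 10, 20 μM for 48 h. RIPA lysates resolved by SDS-PAGE and blotted to nitrocellulose. Primary antibodies to CDK9, RNAPII ser2, total RNAPII, MCL-1, BIRC5 and tubulin (1:1000, 4 °C overnight), then IR-dye secondaries; infrared imaging. Densitometry relative to tubulin, mean ± SE in triplicate.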

[2] = tested on: U2OS; assay: Cytotoxicity against human U2OS cells assessed as inhibition of cell proliferation incubated for 5 days by MTT assay; type: functional, cell-based
Outline: (§2)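 Cells in RPMI 1640 with 10% FBS, seeded at 4 × 10^3 cells/well in 96-well plates and exposed to 0, 2.5, 5, 10, 20 μM for 5 days. MTT (5 mg/mL stock) added for 4 h at 37 °C; formazan dissolved in acid isopropanol and read at 490 nm. IC50 from the dose–response; mean ± SE of 2 experiments in triplicate.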

[3] = tested on: KHOS/NP; assay: Cytotoxicity against human KHOS/NP cells assessed as inhibition of cell proliferation incubated for 5 days by MTT assay; type: functional, cell-based; outline: as §2
[4] = tested on: U2OS; assay: Cytotoxicity against human U2OS cells assessed as morphological changes incubated for 3 days by microscopic analysis; type: functional, cell-based; conditions: dose 2.5-20 µM, time 3.0 day
Outline: (§3)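 Cells treated with 0, 2.5, 5, 10, 20 μM for 72 h, then examined by light microscopy for morphology and number of viable cells.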

[5] = tested on: KHOS/NP; assay: Cytotoxicity against human KHOS/NP cells assessed as morphological changes incubated for 3 days by microscopic analysis; type: functional, cell-based; conditions: dose 2.5-20 µM, time 3.0 day; outline: as §3
[6] = tested on: U2OS; assay: Cytotoxicity against human U2OS cells assessed as reduction in viable cell number incubated for 3 days by microscopic analysis; type: functional, cell-based; conditions: dose 2.5-20 µM, time 3.0 day; outline: as §3
[7] = tested on: KHOS/NP; assay: Cytotoxicity against human KHOS/NP cells assessed as reduction in viable cell number incubated for 3 days by microscopic analysis; type: functional, cell-based; conditions: dose 2.5-20 µM, time 3.0 day; outline: as §3
[8] = target: Cyclin-dependent kinase 9 (Homo sapiens) (UniProt P50750); assay: Inhibition of CDK9 in human U2OS cells assessed as reduction in phosphorylated RNAPII protein expression at Ser2 residue incubated for 48 hrs by Western blot analysis; type: cell-based; conditions: dose 2.5-20 µM; outline: as §1
[9] = target: Cyclin-dependent kinase 9 (Homo sapiens) (UniProt P50750); assay: Inhibition of CDK9 in human KHOS/NP cells assessed as reduction in phosphorylated RNAPII protein expression at Ser2 residue incubated for 48 hrs by Western blot analysis; type: cell-based; conditions: dose 2.5-20 µM; outline: as §1
[10] = target: Cyclin-dependent kinase 9 (Homo sapiens) (UniProt P50750); assay: Inhibition of CDK9 in human U2OS cells assessed as reduction in MCL-1 protein expression incubated for 48 hrs by Western blot analysis; type: cell-based; conditions: dose 2.5-20 µM; outline: as §1
[11] = target: Cyclin-dependent kinase 9 (Homo sapiens) (UniProt P50750); assay: Inhibition of CDK9 in human KHOS/NP cells assessed as reduction in MCL-1 protein expression incubated for 48 hrs by Western blot analysis; type: cell-based; conditions: dose 2.5-20 µM; outline: as §1
[12] = target: Cyclin-dependent kinase 9 (Homo sapiens) (UniProt P50750); assay: Inhibition of CDK9 in human U2OS cells assessed as reduction in BIRC5 protein expression incubated for 48 hrs by Western blot analysis; type: cell-based; conditions: dose 2.5-20 µM; outline: as §1
[13] = target: Cyclin-dependent kinase 9 (Homo sapiens) (UniProt P50750); assay: Inhibition of CDK9 in human KHOS/NP cells assessed as reduction in BIRC5 protein expression incubated for 48 hrs by Western blot analysis; type: cell-based; conditions: dose 2.5-20 µM; outline: as §1
[14] = tested on: KHOS/NP; assay: Effect on RNAPII total protein expression in human KHOS/NP cells at 2.5 to 20 uM incubated for 48 hrs by Western blot analysis; type: functional, cell-based; conditions: dose 2.5-20 µM; outline: as §1
[15] = tested on: U2OS; assay: Effect on CDK9 protein expression in human U2OS cells at 2.5 to 20 uM incubated for 48 hrs by Western blot analysis; type: functional, cell-based; conditions: dose 2.5-20 µM; outline: as §1
[16] = tested on: KHOS/NP; assay: Effect on CDK9 protein expression in human KHOS/NP cells at 2.5 to 20 uM incubated for 48 hrs by Western blot analysis; type: functional, cell-based; conditions: dose 2.5-20 µM; outline: as §1
[17] = tested on: U2OS; assay: Induction of apoptosis in human U2OS cells assessed as viable cells at 10 uM by Annexin V/PI staining based flow cytometry analysis (reference value: 94.5%); type: functional; conditions: read-out: Activity
[18] = tested on: U2OS; assay: Induction of apoptosis in human U2OS cells assessed as early apoptotic cells at 10 uM by Annexin V/PI staining based flow cytometry analysis (reference value: 5%); type: functional
[19] = tested on: U2OS; assay: Induction of apoptosis in human U2OS cells assessed as late apoptotic cells at 10 uM by Annexin V/PI staining based flow cytometry analysis (reference value: 0.4%); type: functional
[20] = tested on: U2OS; assay: Induction of apoptosis in human U2OS cells assessed as dead cells at 10 uM by Annexin V/PI staining based flow cytometry analysis (reference value: 0.1%); type: functional
[21] = tested on: KHOS/NP; assay: Induction of apoptosis in human KHOS/NP cells assessed as viable cells at 10 uM by Annexin V/PI staining based flow cytometry analysis (reference value: 94.1%); type: functional; conditions: read-out: Activity
[22] = tested on: KHOS/NP; assay: Induction of apoptosis in human KHOS/NP cells assessed as early apoptotic cells at 10 uM by Annexin V/PI staining based flow cytometry analysis (reference value: 5.3%); type: functional
[23] = tested on: KHOS/NP; assay: Induction of apoptosis in human KHOS/NP cells assessed as late apoptotic cells at 10 uM by Annexin V/PI staining based flow cytometry analysis (reference value: 0.3%); type: functional
[24] = tested on: U2OS; assay: Inhibition of colony formation in human U2OS cells assessed as reduction in colony number and size incubated for 12 days by Giemsa staining based analysis; type: functional, cell-based; conditions: dose 5-10 µM, time 12.0 day
Outline: (§4)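 Seeded at 150 cells/well in 12-well plates with 0, 5 or 10 μM inhibitor; 12 days at 37 °C. Colonies fixed 10 min in methanol, stained 20 min with 10% Giemsa and photographed.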

[25] = tested on: KHOS/NP; assay: Inhibition of colony formation in human KHOS/NP cells assessed as reduction in colony number and size incubated for 12 days by Giemsa staining based analysis; type: functional, cell-based; conditions: dose 5-10 µM, time 12.0 day; outline: as §4
[26] = tested on: U2OS; assay: Inhibition of cell migration in human U2OS cells at 10 uM by wound healing assay; type: functional, cell-based; conditions: time 24-72 hrs
Outline: (§5)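 Monolayers of 4 × 10^5 cells/well in 6-well plates, grown overnight, scratched with two parallel lines, then exposed to 10 μM in 2% FBS medium for 72 h. Photographed at 0, 24, 48, 72 h; width measured at five sites per image. Migration distance = (width at 0 h − width at time point)/2.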

[27] = tested on: KHOS/NP; assay: Inhibition of cell migration in human KHOS/NP cells at 10 uM by wound healing assay; type: functional, cell-based; conditions: time 24-72 hrs; outline: as §5
[28] = tested on: U2OS; assay: Antitumor activity against human U2OS cells cultured as 3D spheroids assessed as reduction in spheroid diameter at 10 uM incubated for 12 days with media replacement for every 24 to 48 hrs and measured every 2 days by Calcein AM staining based fluorescence microscopic analysis relative to control; type: functional; design: scale not given: the % may be the effect or the level left; conditions: time 12 day
Outline: (§6)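 Spheroids grown in 3D hydrogel culture plates, 2 × 10^5 cells/well, with 10 μM inhibitor added at seeding; untreated cells as blank control. 37 °C, 5% CO2, medium changed every 24–48 h. Diameter photographed every 2 days; at 12 days spheroids harvested, stained 15 min with 0.25 μM Calcein AM and imaged by fluorescence microscopy. Mean ± SE of 2 experiments in triplicate.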

[29] = tested on: KHOS/NP; assay: Antitumor activity against human KHOS/NP cells cultured as 3D spheroids assessed as reduction in spheroid diameter at 10 uM incubated for 12 days with media replacement for every 24 to 48 hrs and measured every 2 days by Calcein AM staining based fluorescence microscopic analysis relative to control; type: functional; design: scale not given: the % may be the effect or the level left; conditions: time 12 day; outline: as §6

Cyclin-dependent kinase 9 (Homo sapiens), sequence (P50750 whole entry): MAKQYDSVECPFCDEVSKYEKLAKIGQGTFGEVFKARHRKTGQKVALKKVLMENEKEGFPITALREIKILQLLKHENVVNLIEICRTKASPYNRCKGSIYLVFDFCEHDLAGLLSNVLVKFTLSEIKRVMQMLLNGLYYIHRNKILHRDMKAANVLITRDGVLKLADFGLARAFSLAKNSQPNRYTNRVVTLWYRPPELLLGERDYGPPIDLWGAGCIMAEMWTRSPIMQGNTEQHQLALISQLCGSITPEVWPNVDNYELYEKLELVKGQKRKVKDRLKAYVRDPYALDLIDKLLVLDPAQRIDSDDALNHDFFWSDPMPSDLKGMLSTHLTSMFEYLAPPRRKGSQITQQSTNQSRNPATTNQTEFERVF

COc1ccccc1-c1cc(Nc2cccc(CS(N)(=O)=O)c2)ncn1
Activity [1]: inactive | IC50 ([2]; 120 h): 5.8 µM | Activity ([2]; time 5.0 day): Dose-Dependent Effect | IC50 ([3]; 120 h): 6.5 µM | Activity ([3]; time 5.0 day): Dose-Dependent Effect | Activity [4]: Dose-Dependent Effect | Activity [5]: Dose-Dependent Effect | Activity [6]: Dose-Dependent Effect | Activity [7]: Dose-Dependent Effect | inhibition [8]: Dose-Dependent Effect | inhibition [9]: Dose-Dependent Effect | inhibition [10]: Dose-Dependent Effect | inhibition [11]: Dose-Dependent Effect | inhibition [12]: Dose-Dependent Effect | inhibition [13]: Dose-Dependent Effect | Activity [14]: inactive | Activity [15]: inactive | Activity [16]: inactive | viability at 10 µM [17]: 91.8% | Activity [18]: 6.4% | Activity [19]: 1.5% | Activity [20]: 0.3% | viability at 10 µM [21]: 88.5% | Activity [22]: 2.8% | Activity [23]: 6% | inhibition [24]: Dose-Dependent Effect | inhibition [25]: Dose-Dependent Effect | inhibition [26]: Dose-Dependent Effect | inhibition [27]: Dose-Dependent Effect | Activity [28]: 57.4% | Activity [29]: 48.8%
